Each block holds one molecule with its values, some of them ahead of it. Calls of active or inactive are those of the source. The rule behind the calls is not given here.
Experiments:
[1] = biological target: T1, Heat shock protein HSP90 (Homo sapiens, UniProt P07900+P08238); assay: Inhibition of Hsp90 C-terminal domain in human MCF7 cells assessed as induction of ERalpha degradation at 0.5 to 5 fold antiproliferative EC50 after 24 hrs by Western blot analysis; type: cell-based
In short: (§1)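 MCF-7 cells, cultured as for proliferation, were treated for 24 h with compound in DMSO (1% final) or DMSO vehicle. Cells were harvested in cold PBS and lysed on ice for 1 h in RIPA with 1 mM PMSF, 2 mM orthovanadate and protease inhibitors. Lysates were cleared at 14000g, quantified by BCA, and 20 μg protein was run reducing, blotted to nitrocellulose and probed with specific antibodies plus HRP secondary, with chemiluminescent detection.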

[2] = biological target: T1, Heat shock protein HSP90; assay: Inhibition of Hsp90 C-terminal domain in human MCF7 cells assessed as effect on heat shock response-induced Hsp70 level at 0.5 to 5 fold antiproliferative EC50 after 24 hrs by Western blot analysis; type: cell-based; conditions: mcf7, 24 h; in short: as §1
[3] = biological target: T1, Heat shock protein HSP90; assay: Inhibition of Hsp90 C-terminal domain in human MCF7 cells assessed as induction of Her2 degradation at 0.5 to 5 fold antiproliferative EC50 after 24 hrs by Western blot analysis; type: cell-based; in short: as §1
[4] = biological target: T1, Heat shock protein HSP90; assay: Inhibition of Hsp90 C-terminal domain in human MCF7 cells assessed as induction of CDK6 degradation at 0.5 to 5 fold antiproliferative EC50 after 24 hrs by Western blot analysis; type: cell-based; in short: as §1
[5] = biological target: T1, Heat shock protein HSP90; assay: Inhibition of Hsp90 C-terminal domain in human MCF7 cells assessed as effect on heat shock response-induced Hsp90 level at 0.5 to 5 fold antiproliferative EC50 after 24 hrs by Western blot analysis; type: cell-based; conditions: mcf7, 24 h; in short: as §1
[6] = tested on: MCF7; assay: Antiproliferative activity against human MCF7 cells after 72 hrs by MTS/PMS assay; type: functional, cell-based; conditions: MCF7, 72 h
In short: (§2)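 Cells were grown in 1:1 Advanced DMEM/F12 with non-essential amino acids, 2 mM L-glutamine, penicillin/streptomycin and 10% FBS at 37 °C, 5% CO2. They were seeded at 2000/well and left to attach overnight, then exposed to serial compound dilutions (1% DMSO final) for 72 h. Viable cells were read with an […] proliferation kit and normalized to 1% DMSO controls (100%). IC50 came from separate triplicate experiments.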

[7] = tested on: SK-BR-3; assay: Antiproliferative activity against human SKBR3 cells after 72 hrs by MTS/PMS assay; type: functional, cell-based; conditions: SK-BR-3, 72 h; in short: as §2
[8] = tested on: SK-BR-3; assay: Antiproliferative activity against human SKBR3 cells; type: functional, cell-based; in short: as §2

inhibition [1]: Active
inhibition [3]: Active
inhibition [4]: Active
Structure (SMILES): COc1cccc(-c2cc(C(=O)Nc3cc4ccc(O[C@H]5CC[C@@H](N)CC5)c(C)c4oc3=O)ccc2OC)c1
inhibition (INH) [2]: Not Active
inhibition (INH) [5]: Not Active

inhibition [1]: Active
inhibition [3]: Active
inhibition [4]: Active
Structure (SMILES): COc1cccc(-c2cc(C(=O)Nc3cc4ccc(O[C@H]5CC[C@H](N)CC5)c(C)c4oc3=O)ccc2OC)c1
inhibition (INH) [2]: Not Active
inhibition (INH) [5]: Not Active

EC50 [8]: 7 µM
Structure (SMILES): COc1cccc(-c2cc(C(=O)Nc3cc4ccc(O[C@@H]5OC(C)(C)[C@H](OC)[C@@H](O)[C@H]5O)c(C)c4oc3=O)ccc2OC)c1

inhibition [1]: Active
inhibition [3]: Active
inhibition [4]: Active
Structure (SMILES): COc1cccc(-c2cc(C(=O)Nc3cc4ccc(O[C@H]5CC[C@H](N(C)C)CC5)c(C)c4oc3=O)ccc2OC)c1
inhibition (INH) [2]: Not Active
inhibition (INH) [5]: Not Active

Continued, molecule first:

Structure (SMILES): COc1cccc(-c2cc(C(=O)N[C@H]3CC[C@H](c4ccc(OC5CCN(CCO)CC5)cc4)CC3)ccc2OC)c1
EC50 [6]: 380 nM
EC50 [7]: 285 nM

Structure (SMILES): CO[C@@H]1[C@@H](OC(N)=O)[C@@H](O)[C@H](Oc2ccc3c(O)c(NC(=O)c4ccc(O)c(CC=C(C)C)c4)c(=O)oc3c2C)OC1(C)C [NOVOBIOCIN]
EC50 [8]: 700 µM

Structure (SMILES): COCCN1CCCC(Oc2ccc([C@H]3CC[C@H](NC(=O)c4ccc(OC)c(-c5cccc(OC)c5)c4)CC3)cc2)C1 (stereo partly drawn)
EC50 [6]: 3000 nM
EC50 [7]: 900 nM

Structure (SMILES): COCCN1CCC(Oc2ccc3cc(NC(=O)c4ccc(OC)c(-c5cccc(OC)c5)c4)c(=O)oc3c2C)CC1
EC50 [6]: 2100 nM
EC50 [7]: 4000 nM

Structure (SMILES): COc1cccc(-c2cc(C(=O)Nc3cc4ccc(OC5CCCN(CCO)C5)c(C)c4oc3=O)ccc2OC)c1 (stereo not drawn)
EC50 [6]: 2660 nM
EC50 [7]: 1700 nM

Structure (SMILES): COCCN1CCC(Oc2ccc([C@H]3CC[C@H](NC(=O)c4ccc(OC)c(-c5cccc(OC)c5)c4)CC3)cc2)CC1
EC50 [6]: 520 nM
EC50 [7]: 363 nM

Structure (SMILES): COCCN1CCCC(Oc2ccc3cc(NC(=O)c4ccc(OC)c(-c5cccc(OC)c5)c4)c(=O)oc3c2C)C1 (stereo not drawn)
EC50 [6]: 13300 nM
EC50 [7]: 7000 nM

Structure (SMILES): COc1cccc(-c2cc(C(=O)Nc3cc4ccc(OC5CCN(CCO)CC5)c(C)c4oc3=O)ccc2OC)c1
EC50 [6]: 1900 nM
EC50 [7]: 2100 nM

Structure (SMILES): COc1cccc(-c2cc(C(=O)N[C@H]3CC[C@H](c4ccc(OC5CCCN(CCO)C5)cc4)CC3)ccc2OC)c1 (stereo partly drawn)
EC50 [6]: 625 nM
EC50 [7]: 450 nM

From ChEMBL document CHEMBL4118153, “Exploiting polarity and chirality to probe the Hsp90 C-terminus” (Bioorg Med Chem, 2018)
